Data as given in ChEMBL document CHEMBL1152560, “Substituted 2-arylbenzothiazoles as kinase inhibitors: hit-to-lead optimization” (Bioorg Med Chem, 2009).

Key:
Aurora kinase B = Aurora kinase B (Homo sapiens, UniProt Q96GD4); experiment: Inhibition of Aurora-B by microplate scintillation counting
Method in brief: (§1)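 Substrates: tetra(LRRWSLG) for Aurora A/B; poly(Ala,Glu,Lys,Tyr)6:2:5:1 for PDGFRβ; poly(Glu,Tyr)4:1 for TIE2 and VEGFR2. Stopped with 2% H3PO4.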

[1] = molecular target: Vascular endothelial growth factor receptor 2 (Homo sapiens, UniProt P35968); experiment: Inhibition of VEGFR2 by microplate scintillation counting
[2] = molecular target: T1, Epidermal growth factor receptor (Homo sapiens, UniProt P00533); experiment: Inhibition of EGFR in human HCT116 cells by cellular phosphorylation assay
Angiopoietin-1 receptor [3] = molecular target: T2, Angiopoietin-1 receptor (Homo sapiens, UniProt Q02763); experiment: Inhibition of TIE2 by microplate scintillation counting
Aurora kinase A = molecular target: T3, Aurora kinase A (Homo sapiens, UniProt O14965); experiment: Inhibition of Aurora-A by microplate scintillation counting; method in brief: as §1
T3 sequence (O14965 whole entry): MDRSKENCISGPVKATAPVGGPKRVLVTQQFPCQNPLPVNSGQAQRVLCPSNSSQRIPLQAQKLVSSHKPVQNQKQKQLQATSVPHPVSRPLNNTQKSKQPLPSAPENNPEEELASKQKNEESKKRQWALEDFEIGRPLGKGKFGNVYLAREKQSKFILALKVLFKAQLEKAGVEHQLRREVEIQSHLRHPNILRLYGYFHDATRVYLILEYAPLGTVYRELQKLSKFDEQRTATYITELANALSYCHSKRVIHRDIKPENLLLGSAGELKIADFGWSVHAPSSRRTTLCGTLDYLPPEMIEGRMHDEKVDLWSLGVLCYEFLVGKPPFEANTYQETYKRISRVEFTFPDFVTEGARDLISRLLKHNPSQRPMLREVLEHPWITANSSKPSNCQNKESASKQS

[4] = molecular target: Receptor tyrosine-protein kinase erbB-2 (Homo sapiens, UniProt P04626); experiment: Inhibition of ERBB2 by microplate scintillation counting
Method in brief: (§2)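 Radiometric FlashPlate assay using recombinant kinase (10–200 ng/well) with poly(Glu,Tyr)4:1 substrate. Buffer: 60 mM HEPES-NaOH pH 7.5, 3 mM MgCl2, 3 mM MnCl2, 3 µM orthovanadate, 1.2 mM DTT, PEG 20000, 1 µM [γ-33P]-ATP. Run 80 min at 30 °C, stopped with H3PO4, and 33P incorporation counted.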

Angiopoietin-1 receptor [5] = molecular target: T2, Angiopoietin-1 receptor; experiment: Inhibition of TIE2 in human HCT116 cells by cellular phosphorylation assay; format: cell-based, HCT-116
Method in brief: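 TIE2 autophosphorylation in cells expressing the receptor. Compound was applied, cells were stimulated, then lysed with phosphoprotein levels preserved. Phosphorylation was quantified by sandwich ELISA with a receptor-specific capture antibody and anti-phosphotyrosine antibody, relative to the stimulated high control.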

[6] = molecular target: Platelet-derived growth factor receptor beta (Homo sapiens, UniProt P09619); experiment: Inhibition of PDGFRbeta by microplate scintillation counting; method in brief: as §1
[7] = molecular target: Vascular endothelial growth factor receptor 3 (Homo sapiens, UniProt P35916); experiment: Inhibition of VEGFR3 by microplate scintillation counting; method in brief: as §2
[8] = molecular target: T1, Epidermal growth factor receptor; experiment: Inhibition of wild type EGF-R by microplate scintillation counting

T1 sequence (P00533 whole entry): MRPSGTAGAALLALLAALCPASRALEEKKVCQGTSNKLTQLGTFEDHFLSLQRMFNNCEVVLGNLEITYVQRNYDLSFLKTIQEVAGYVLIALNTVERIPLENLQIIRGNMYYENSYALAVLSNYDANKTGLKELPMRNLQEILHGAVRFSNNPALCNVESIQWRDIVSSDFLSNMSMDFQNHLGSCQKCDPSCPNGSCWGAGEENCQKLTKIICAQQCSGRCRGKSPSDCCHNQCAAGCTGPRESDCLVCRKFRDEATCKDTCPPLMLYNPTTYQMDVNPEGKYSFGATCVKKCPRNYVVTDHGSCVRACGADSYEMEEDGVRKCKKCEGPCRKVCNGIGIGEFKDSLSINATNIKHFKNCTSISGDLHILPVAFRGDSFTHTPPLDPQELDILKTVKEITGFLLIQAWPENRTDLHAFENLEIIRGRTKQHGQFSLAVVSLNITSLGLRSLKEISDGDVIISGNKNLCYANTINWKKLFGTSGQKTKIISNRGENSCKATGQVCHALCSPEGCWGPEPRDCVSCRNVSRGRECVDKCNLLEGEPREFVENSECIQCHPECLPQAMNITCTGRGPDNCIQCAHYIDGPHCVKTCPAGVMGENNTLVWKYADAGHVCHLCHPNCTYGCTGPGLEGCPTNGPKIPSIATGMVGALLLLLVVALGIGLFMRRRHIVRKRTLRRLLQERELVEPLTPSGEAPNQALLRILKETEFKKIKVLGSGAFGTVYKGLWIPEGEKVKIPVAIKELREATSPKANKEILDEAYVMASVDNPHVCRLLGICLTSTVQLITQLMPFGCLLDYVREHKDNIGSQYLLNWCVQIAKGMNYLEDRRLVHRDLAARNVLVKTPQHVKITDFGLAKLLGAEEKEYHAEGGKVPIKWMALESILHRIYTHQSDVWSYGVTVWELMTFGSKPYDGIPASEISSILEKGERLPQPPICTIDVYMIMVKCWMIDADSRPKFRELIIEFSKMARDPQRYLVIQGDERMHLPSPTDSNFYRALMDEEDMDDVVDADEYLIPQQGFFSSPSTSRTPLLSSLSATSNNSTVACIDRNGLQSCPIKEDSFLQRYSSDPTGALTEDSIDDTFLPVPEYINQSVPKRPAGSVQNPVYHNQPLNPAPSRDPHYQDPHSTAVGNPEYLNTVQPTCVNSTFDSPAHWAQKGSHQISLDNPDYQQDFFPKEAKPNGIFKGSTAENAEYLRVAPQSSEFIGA
T2 sequence (Q02763 whole entry): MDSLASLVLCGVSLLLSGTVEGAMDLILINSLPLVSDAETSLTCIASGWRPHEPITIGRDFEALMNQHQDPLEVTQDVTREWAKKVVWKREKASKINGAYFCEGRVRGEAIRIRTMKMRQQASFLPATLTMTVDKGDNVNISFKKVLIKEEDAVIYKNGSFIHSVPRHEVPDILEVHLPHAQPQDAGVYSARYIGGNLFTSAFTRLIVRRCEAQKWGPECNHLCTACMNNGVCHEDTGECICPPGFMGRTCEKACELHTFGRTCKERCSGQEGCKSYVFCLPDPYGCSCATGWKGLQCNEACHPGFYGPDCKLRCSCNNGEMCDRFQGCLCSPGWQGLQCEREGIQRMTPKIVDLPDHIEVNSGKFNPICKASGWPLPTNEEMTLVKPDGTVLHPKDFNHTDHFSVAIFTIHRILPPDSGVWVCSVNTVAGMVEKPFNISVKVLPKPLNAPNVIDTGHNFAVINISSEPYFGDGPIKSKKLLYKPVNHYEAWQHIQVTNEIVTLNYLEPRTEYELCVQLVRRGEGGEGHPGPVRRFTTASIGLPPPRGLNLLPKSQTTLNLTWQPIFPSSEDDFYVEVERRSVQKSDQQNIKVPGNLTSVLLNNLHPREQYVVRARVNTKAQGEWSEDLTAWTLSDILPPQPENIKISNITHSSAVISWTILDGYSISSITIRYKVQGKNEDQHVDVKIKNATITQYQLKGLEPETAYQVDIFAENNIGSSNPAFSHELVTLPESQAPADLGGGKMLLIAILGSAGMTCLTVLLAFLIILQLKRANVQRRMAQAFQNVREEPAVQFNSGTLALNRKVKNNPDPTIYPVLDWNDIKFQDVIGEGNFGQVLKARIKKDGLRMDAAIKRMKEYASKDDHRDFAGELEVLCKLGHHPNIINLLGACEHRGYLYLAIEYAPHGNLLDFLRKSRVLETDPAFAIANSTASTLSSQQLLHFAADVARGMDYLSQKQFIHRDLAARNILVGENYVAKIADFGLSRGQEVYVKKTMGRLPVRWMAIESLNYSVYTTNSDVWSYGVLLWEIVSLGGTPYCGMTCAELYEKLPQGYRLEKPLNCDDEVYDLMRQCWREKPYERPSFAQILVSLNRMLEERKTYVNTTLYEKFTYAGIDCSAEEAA
Chain of Receptor tyrosine-protein kinase erbB-2 (P04626 whole entry): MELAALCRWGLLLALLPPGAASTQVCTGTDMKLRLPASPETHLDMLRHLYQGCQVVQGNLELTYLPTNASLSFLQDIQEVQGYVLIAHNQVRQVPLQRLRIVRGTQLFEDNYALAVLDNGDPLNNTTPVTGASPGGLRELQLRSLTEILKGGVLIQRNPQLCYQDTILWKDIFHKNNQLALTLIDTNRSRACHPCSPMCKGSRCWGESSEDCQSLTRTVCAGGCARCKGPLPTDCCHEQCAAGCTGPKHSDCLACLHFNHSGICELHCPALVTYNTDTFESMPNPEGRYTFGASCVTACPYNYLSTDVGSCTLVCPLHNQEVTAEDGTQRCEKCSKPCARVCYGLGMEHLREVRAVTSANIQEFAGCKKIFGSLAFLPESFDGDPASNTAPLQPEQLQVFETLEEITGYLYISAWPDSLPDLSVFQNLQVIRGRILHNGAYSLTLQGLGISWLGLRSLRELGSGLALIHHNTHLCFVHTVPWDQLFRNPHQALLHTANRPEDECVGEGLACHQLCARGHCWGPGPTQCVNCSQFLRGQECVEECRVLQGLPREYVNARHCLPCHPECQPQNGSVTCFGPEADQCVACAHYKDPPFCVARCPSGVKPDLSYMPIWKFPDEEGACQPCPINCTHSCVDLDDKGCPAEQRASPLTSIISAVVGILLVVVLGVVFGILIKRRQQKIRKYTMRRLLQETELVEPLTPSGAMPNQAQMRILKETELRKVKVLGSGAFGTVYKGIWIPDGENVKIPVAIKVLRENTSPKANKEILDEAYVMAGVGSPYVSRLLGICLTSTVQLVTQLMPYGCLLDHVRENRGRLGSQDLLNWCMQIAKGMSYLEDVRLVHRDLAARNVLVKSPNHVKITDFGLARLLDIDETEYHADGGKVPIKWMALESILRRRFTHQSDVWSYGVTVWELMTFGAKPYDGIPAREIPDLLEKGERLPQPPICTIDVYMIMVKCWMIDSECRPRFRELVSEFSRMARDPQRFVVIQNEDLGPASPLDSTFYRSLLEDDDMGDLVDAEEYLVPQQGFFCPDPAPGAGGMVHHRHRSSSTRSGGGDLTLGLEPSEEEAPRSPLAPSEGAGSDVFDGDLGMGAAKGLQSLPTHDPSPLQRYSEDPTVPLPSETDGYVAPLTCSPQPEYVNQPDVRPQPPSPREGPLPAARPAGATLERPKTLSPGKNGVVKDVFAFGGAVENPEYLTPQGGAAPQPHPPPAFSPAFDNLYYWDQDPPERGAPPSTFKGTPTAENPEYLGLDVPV
Chain of Platelet-derived growth factor receptor beta (P09619 whole entry): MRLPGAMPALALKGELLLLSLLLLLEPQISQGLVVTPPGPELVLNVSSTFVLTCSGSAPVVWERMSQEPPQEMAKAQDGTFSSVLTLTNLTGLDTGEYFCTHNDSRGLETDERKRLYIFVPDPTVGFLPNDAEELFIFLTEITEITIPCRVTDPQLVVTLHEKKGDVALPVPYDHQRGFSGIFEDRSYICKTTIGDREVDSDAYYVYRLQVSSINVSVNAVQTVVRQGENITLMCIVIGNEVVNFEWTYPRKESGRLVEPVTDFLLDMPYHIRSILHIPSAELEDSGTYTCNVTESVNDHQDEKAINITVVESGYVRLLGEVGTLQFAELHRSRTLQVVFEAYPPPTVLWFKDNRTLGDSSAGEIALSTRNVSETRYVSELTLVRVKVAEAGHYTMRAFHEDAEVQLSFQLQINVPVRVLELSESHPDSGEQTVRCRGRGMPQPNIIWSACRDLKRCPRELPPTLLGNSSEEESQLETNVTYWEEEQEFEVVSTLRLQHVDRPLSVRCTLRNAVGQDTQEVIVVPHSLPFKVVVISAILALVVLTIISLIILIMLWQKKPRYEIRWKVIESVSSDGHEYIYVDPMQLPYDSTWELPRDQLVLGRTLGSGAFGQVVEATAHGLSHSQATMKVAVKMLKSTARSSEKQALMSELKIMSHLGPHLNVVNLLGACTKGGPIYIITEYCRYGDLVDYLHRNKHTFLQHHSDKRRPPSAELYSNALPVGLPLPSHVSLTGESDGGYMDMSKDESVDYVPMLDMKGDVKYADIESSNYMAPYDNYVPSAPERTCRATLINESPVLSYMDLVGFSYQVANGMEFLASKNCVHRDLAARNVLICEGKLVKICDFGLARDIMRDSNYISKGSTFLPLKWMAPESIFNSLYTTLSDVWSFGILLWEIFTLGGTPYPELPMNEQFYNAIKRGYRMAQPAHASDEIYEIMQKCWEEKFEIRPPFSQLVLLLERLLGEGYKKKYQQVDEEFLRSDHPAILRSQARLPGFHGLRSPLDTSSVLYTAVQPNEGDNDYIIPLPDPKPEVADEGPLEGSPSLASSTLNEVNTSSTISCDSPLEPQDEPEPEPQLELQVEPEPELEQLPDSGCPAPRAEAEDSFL
Chain of Aurora kinase B (Q96GD4 whole entry): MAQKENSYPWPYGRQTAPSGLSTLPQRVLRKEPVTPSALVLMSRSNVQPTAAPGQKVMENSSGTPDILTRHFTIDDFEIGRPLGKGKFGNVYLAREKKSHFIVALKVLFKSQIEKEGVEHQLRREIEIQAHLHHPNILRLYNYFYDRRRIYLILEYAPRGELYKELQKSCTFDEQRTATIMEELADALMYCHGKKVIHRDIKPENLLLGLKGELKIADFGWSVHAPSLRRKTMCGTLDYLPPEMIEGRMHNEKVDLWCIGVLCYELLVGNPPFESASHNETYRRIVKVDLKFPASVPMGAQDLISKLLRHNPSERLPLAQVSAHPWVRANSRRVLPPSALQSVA

- IC50 (Aurora kinase B): 0.09 µM
- IC50 [1]: 3.3 µM
- EC50 [2]: > 10 µM
- IC50 (Angiopoietin-1 receptor [3]): 0.33 µM
- IC50 (Aurora kinase A): 0.065 µM
- IC50 [4]: > 10 µM
- EC50 (Angiopoietin-1 receptor [5]): > 10 µM
- IC50 [6]: 5.1 µM
- IC50 [7]: 1.7 µM
- IC50 [8]: > 10 µM
SMILES: COc1cc(-c2nc3ccccc3s2)ccc1Nc1ncnc2cc(OCCCN3CCN(C)CC3)c(OC)cc12
